{"source": "paper PMC3068526", "about": "(Science (New York, N.Y.), 2010)", "key": {"[1]": {"tested_on": "wild type (wt) C57BL6 animals", "experiment": "serum acyl and desacyl ghrelin levels in mice after intraperitoneal dosing", "type": "in vivo, mouse", "conditions": "11 μmol/kg (40 mg/kg) intraperitoneal, wt C57BL6 mice on MCT diet", "how_it_was_run": "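Wild-type C57BL6 mice on a medium-chain triglyceride diet were given a single IP dose of test compound at 11 μmol/kg (40 mg/kg), or the D4-Tat control or vehicle (n = 5). Serum acyl and desacyl ghrelin and percent acyl ghrelin were measured at 6, 12 and 24 h. Standard errors are reported.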"}, "[2]": {"molecular_target": "T1, GOAT (Homo sapiens, UniProt Q96T53)", "T1 sequence (Q96T53 1-435)": "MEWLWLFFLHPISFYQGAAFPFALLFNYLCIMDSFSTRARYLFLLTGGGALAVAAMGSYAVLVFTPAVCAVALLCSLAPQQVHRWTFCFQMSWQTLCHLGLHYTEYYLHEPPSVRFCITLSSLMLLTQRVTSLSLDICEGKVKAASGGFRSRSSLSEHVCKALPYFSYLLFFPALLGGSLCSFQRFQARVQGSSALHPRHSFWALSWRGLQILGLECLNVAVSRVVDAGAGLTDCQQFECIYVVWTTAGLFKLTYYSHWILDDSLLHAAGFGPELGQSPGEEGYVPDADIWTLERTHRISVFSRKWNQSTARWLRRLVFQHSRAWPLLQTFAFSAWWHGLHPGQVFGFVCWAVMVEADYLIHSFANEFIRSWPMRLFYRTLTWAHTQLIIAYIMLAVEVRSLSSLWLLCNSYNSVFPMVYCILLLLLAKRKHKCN", "type": "cell-based", "how_it_was_run": "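HeLa and HEK cells stably expressing GOAT and preproghrelin were grown in octanoic acid-supplemented medium. Acyl and desacyl ghrelin were measured after test compound exposure, either as a time course at 6 μM in HeLa cells or as a dose-response after 24 h incubation. IC50 was derived from the acyl ghrelin reduction.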"}, "[3]": {"tested_on": "serotonin N-acetyltransferase", "experiment": "in vitro inhibition of serotonin N-acetyltransferase", "type": "biochemical", "conditions": "at 10 μM"}, "[4]": {"tested_on": "recombinant solubilized or microsomal GOAT", "experiment": "UV crosslinking of biotin-tagged benzoyl-phenylalanine analogs to GOAT", "type": "binding", "conditions": "competitor at 100 μM", "how_it_was_run": "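Solubilized GOAT was UV-crosslinked with biotin-tagged benzophenylalanine-containing probe analogs (L5BP, F4BP) at 5 μM, with or without 100 μM unlabelled test compound as competitor. Cross-linked GOAT was detected on immunoblots with streptavidin, and loading was checked with anti-FLAG.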"}, "[5]": {"tested_on": "ghrelin knockout C57BL6 mice", "experiment": "body weight and adiposity in ghrelin knockout mice", "type": "in vivo, mouse"}, "[6]": {"tested_on": "GHSR-1a receptor", "experiment": "GHSR-1a receptor antagonism", "type": "cell-based"}, "[7]": {"tested_on": "ghrelin knockout animals", "experiment": "intraperitoneal glucose challenge in ghrelin knockout animals", "type": "in vivo, mouse", "conditions": "compared to vehicle or to wt animals analyzed in parallel"}, "[8]": {"tested_on": "human islet cells", "experiment": "insulin response of human islet cells to a glucose challenge", "type": "cell-based", "conditions": "human islet cells pre-treated with compound"}, "[9]": {"tested_on": "wt mice", "experiment": "weight gain in wt mice fed a high fat diet", "type": "in vivo, mouse"}, "[10]": {"tested_on": "wt mice", "experiment": "blood chemistries and blood cell counts after one month of treatment", "type": "in vivo, mouse"}, "[11]": {"tested_on": "PCAF HAT", "experiment": "in vitro inhibition of acetyl-CoA utilizing enzyme PCAF HAT", "type": "biochemical", "conditions": "at 10 μM"}, "[12]": {"tested_on": "UCP2 mRNA", "experiment": "QRT-PCR of islets and gastric fundus isolated from treated mice", "type": "in vivo, mouse"}, "[13]": {"tested_on": "p300 HAT", "experiment": "in vitro inhibition of acetyl-CoA utilizing enzyme p300 HAT", "type": "biochemical", "conditions": "at 10 μM"}, "[14]": {"tested_on": "cell viability", "experiment": "cell viability", "type": "cell-based", "conditions": "in the concentration range studied"}, "[15]": {"tested_on": "recombinant microsomal GOAT", "experiment": "in vitro acyltransferase inhibition assay", "type": "biochemical", "conditions": "100 nM compound, within 5 min (5 min reaction), radioactive assay"}, "[16]": {"tested_on": "wt C57BL6 mice", "experiment": "body weight and QMR fat/lean mass in wt mice on MCT diet, one month treatment", "type": "in vivo, mouse", "conditions": "11 μmol/kg IP every 24 h", "how_it_was_run": "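Wild-type C57BL6 mice on a medium-chain triglyceride diet received test compound at 11 μmol/kg IP every 24 h for one month (n = 5) or vehicle (n = 6). Body mass was recorded daily, and fat and lean mass were determined by quantitative magnetic resonance. Standard errors are reported.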"}, "[17]": {"conditions": "ghrelin knockout mice on MCT diet, 11 μmol/kg, 1 mo"}}, "data": [{"smiles": "CCCCCCC(SCCNC(=O)CCNC(=O)[C@H](O)C(C)(C)COP(=O)(O)OP(=O)(O)OC[C@H]1O[C@@H](n2cnc3c(N)ncnc32)[C@H](O)[C@@H]1OP(=O)(O)O)C(=O)NC[C@H](NC(=O)[C@H](CO)NC(=O)CN)C(=O)N[C@@H](Cc1ccccc1)C(=O)N[C@@H](CC(C)C)C(=O)N[C@@H](CO)C(=O)N1CCC[C@H]1C(=O)N[C@@H](CCC(=O)O)C(=O)N[C@@H](Cc1c[nH]cn1)C(=O)N[C@@H](CCC(N)=O)C(=O)NCCCCCC(=O)N[C@@H](Cc1ccc(O)cc1)C(=O)NCC(=O)N[C@@H](CCCNC(=N)N)C(=O)N[C@@H](CCCCN)C(=O)N[C@@H](CCCCN)C(=O)N[C@@H](CCCNC(=N)N)C(=O)N[C@@H](CCCNC(=N)N)C(=O)N[C@@H](CCC(N)=O)C(=O)N[C@@H](CCCNC(=N)N)C(=O)N[C@@H](CCCNC(=N)N)C(=O)N[C@@H](CCCNC(=N)N)C(N)=O", "note": "(stereo partly shown) [GO-CoA-Tat]", "values": [{"measurement": "serum levels of desacyl ghrelin", "setting": "[1]", "value": "no significant effect"}, {"measurement": "time of maximum inhibition of serum acyl ghrelin after administration", "setting": "[1]", "value": 6, "unit": "h"}, {"measurement": "serum levels of acyl ghrelin", "setting": "[1]; n = 5, 6, 12 and 24 h", "value": "decreased serum levels of acyl ghrelin"}, {"measurement": "inhibition of production of desacyl ghrelin", "setting": "[2]; GOAT/preproghrelin stably expressing HeLa and HEK cells", "value": "not desacyl ghrelin"}, {"measurement": "exposure time needed for maximal inhibition of acyl ghrelin", "setting": "[2]; preproghrelin/GOAT-transfected HeLa and HEK cells, 6 μM in HeLa time course", "value": 24, "unit": "h"}, {"measurement": "inhibition of serotonin N-acetyltransferase", "setting": "[3]", "value": "less than 15%"}, {"measurement": "blocking of cross-linking of F4BP/L5BP analogs to GOAT (competitor)", "setting": "[4]", "value": "can be blocked by GO-CoA-Tat"}, {"measurement": "fat mass (QMR)", "setting": "[5]; [17]", "value": "did not significantly alter"}, {"measurement": "lean mass (QMR)", "setting": "[5]; [17]", "value": "did not significantly alter"}, {"measurement": "weight", "setting": "[5]; ghrelin knockout mice on MCT diet, 11 μmol/kg, 1 mo, n = 5 vs vehicle n = 5", "value": "did not significantly alter"}, {"measurement": "weight gain of treated ghrelin knockout mice versus treated age-matched wt mice", "setting": "[5]; separate long term study, one month of administration", "value": "gained more weight"}, {"measurement": "antagonism of GHSR-1a receptor", "setting": "[6]", "value": "does not antagonize"}, {"measurement": "effect in glucose challenge", "setting": "[7]", "value": "did not have a significant effect"}, {"measurement": "insulin response to a glucose challenge", "setting": "[8]", "value": "statistically significant increase in insulin response"}, {"measurement": "fat mass", "setting": "[9]", "value": "relative reduction of fat mass"}, {"measurement": "food intake", "setting": "[9]", "value": "no effect on food intake"}, {"measurement": "lean mass", "setting": "[9]", "value": "without a change in lean mass"}, {"measurement": "weight gain", "setting": "[9]", "value": "slowed weight gain"}, {"measurement": "IGF-1 levels", "setting": "[10]", "value": "lower IGF-1 levels"}, {"measurement": "blood glucose", "setting": "[10]", "value": "lower blood glucose"}, {"measurement": "generalized toxicity by blood chemistries and blood cell counts", "setting": "[10]", "value": "no evidence of liver, renal, pancreas, or bone marrow toxicities"}, {"measurement": "inhibition of PCAF HAT", "setting": "[11]", "value": "less than 15%"}, {"measurement": "effects on UCP2 mRNA in the gastric fundus", "setting": "[12]; gastric fundus from mice treated 24 h prior to isolation, n = 3", "value": "non-statistically significant effects"}, {"measurement": "reduction in UCP2 mRNA in islets", "setting": "[12]; islets isolated from mice treated 24 h prior to isolation, compared to D4-tat treated mice, n = 3", "value": 20, "unit": "fold"}, {"measurement": "levels of insulin, ghrelin, or GHSR mRNAs in islets", "setting": "[12]; islets isolated from treated mice, compared to D4-tat treated mice", "value": "no change"}, {"measurement": "inhibition of p300 HAT", "setting": "[13]", "value": "less than 15%"}, {"measurement": "toxicity to cell viability", "setting": "[14]", "value": "non-toxic"}, {"measurement": "GOAT inhibition", "setting": "[15]", "value": "Virtually complete GOAT inhibition"}, {"measurement": "weight gain", "setting": "[16]; n = 5 vs vehicle n = 6", "value": "prevented the significant weight gain"}, {"measurement": "fat mass (QMR)", "setting": "[16]; relative to controls", "value": "significantly lower fat mass"}, {"measurement": "lean mass (QMR)", "setting": "[16]; relative to controls", "value": "but not lean mass"}]}]}
